The target in experiment [1] is T1, Bombesin receptor subtype-3 (Homo sapiens, UniProt P32247).
T1 sequence (P32247 whole entry): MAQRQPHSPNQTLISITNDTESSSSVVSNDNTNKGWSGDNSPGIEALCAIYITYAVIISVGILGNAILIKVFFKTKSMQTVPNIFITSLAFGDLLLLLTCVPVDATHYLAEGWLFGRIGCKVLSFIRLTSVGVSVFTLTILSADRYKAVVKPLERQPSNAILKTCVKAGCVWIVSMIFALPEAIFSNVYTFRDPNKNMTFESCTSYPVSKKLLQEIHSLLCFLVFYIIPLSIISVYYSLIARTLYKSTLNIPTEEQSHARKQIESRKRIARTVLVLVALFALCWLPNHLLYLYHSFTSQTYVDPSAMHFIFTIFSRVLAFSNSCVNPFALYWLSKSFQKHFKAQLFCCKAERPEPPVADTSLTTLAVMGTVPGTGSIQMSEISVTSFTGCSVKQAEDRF
Description: Effective concentration required against human bombesin receptor 3 (BRS-3) in CHO cells by using FLIPR assay. It counts as functional, cell-based.

Experiment [2] concerns the target T2, Neuromedin-B receptor (Homo sapiens, UniProt P28336). As to the kind of experiment: (§1) Effective concentration required against nueromedin B receptor (NMB-R) in CHO cells by using FLIPR assay. The format is functional, cell-based.
The nature of experiment [3]: Emax.
Experiment [4] has as its target Gastrin-releasing peptide receptor (Homo sapiens, UniProt P30550). As to the kind of experiment: Effective concentration required against gastrin releasing peptide receptor (GRP-R) in CHO cells by using FLIPR assay. The format is functional, cell-based.
In experiment [5] the target is T2, Neuromedin-B receptor. The experiment is described as §1. It counts as functional, cell-based. An outline of the steps: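 Intracellular Ca2+ mobilization was read by FLIPR in CHO cells transfected with the human receptor. NMB was the reference for NMB-R and GRP for GRP-R. EC50 values (±SEM) come from independent concentration–response curves, 4 to 30 per compound depending on the series.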
This is another data set of the same source.

Square brackets hold non-standard residues; d marks the D form. Peptide text beside a SMILES is read from it. * marks the point of attachment. NHPhenethyl = c1ccc(CCN*)cc1; Nle = CCCC[C@H](N)C(=O)O; PhAc = O=C(Cc1ccccc1)*; βAla = NCCC(=O)O

T2 sequence (P28336 whole entry): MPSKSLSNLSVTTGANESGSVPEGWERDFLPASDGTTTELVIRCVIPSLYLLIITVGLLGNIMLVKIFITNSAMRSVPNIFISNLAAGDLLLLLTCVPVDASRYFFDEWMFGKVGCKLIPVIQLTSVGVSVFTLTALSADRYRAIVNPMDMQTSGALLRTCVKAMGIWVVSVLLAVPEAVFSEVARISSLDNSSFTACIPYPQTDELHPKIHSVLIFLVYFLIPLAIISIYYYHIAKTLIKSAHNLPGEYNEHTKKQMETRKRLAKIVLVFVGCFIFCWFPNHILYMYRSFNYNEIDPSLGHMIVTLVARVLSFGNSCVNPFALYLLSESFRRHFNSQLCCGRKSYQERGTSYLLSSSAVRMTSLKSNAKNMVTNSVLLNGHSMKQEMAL
Gastrin-releasing peptide receptor, sequence (P30550 whole entry): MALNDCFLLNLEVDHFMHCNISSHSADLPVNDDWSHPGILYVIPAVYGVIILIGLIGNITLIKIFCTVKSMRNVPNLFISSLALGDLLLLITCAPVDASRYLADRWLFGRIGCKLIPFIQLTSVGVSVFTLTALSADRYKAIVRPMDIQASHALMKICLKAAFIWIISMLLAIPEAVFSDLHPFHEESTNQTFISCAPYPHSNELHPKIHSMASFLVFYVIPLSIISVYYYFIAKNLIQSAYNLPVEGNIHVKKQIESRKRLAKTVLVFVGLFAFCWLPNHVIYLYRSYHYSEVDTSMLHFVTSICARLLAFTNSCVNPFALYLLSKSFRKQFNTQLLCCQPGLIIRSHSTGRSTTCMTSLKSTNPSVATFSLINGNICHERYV

With `CCCC[C@H](NC(=O)[C@H](Cc1ccccc1)NC(=O)[C@H](Cc1cnc[nH]1)NC(=O)CCNC(=O)[C@@H](NC(=O)[C@H](C)NC(=O)[C@H](Cc1c[nH]c2ccccc12)NC(=O)[C@H](CCC(N)=O)NC(=O)[C@H](N)Cc1ccc(O)cc1)C(C)C)C(N)=O` (H-[dY]QWAV[βAla]HF[Nle]-NH2), the EC50 – broadly, the midpoint of the concentration-response curve – in experiment [1] stood at 0.151 µM; in experiment [2], 0.31 µM.

For `NC(=O)CC[C@H](NC(=O)Cc1ccccc1)C(=O)N[C@@H](Cc1c[nH]c2ccccc12)C(=O)NCCc1ccccc1` (PhAc-Gln-Trp-NHPhenethyl), in experiment [3], the Emax worked out at 38. In addition, the concentration giving a half-maximal response (EC50) in experiment [1] was 1.2 µM; in experiment [4], 19.1 µM; in experiment [5], 15 µM.

As to `NC(=O)CC[C@H](NC(=O)Cc1ccc(Cl)cc1)C(=O)N[C@@H](Cc1c[nH]c2ccccc12)C(=O)NCCc1ccccc1`, the Emax in experiment [3] was determined as 62. Also, the EC50 is 1.4 µM in experiment [1], 12.2 µM in experiment [4] and 18.5 µM in experiment [5].

The record behind these values is ChEMBL document CHEMBL1145035, “Design of selective peptidomimetic agonists for the human orphan receptor BRS-3” (J Med Chem, 2003).
